# Screening results (PubChem BioAssay)
# ARFGAP1 inhibitor = rat ARFGAP1 inhibition | Arfgap1-stimulated ARF1 GTP hydrolysis, GDP FP detection | inhibition, % at 16.5 µM | 0.26% of 360,000 active | AID 651572;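 active = inhibition above a per-plate limit, mean inhibition of low control wells plus 3 SD, cut at about 25% in these data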;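 also: 0% = DMSO wells with enzyme and 100% = wells lacking Arfgap1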
#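 Assay system: Rat Arfgap1 GAP domain (His6, aa 1-136), purified enzyme | Buffer or medium: HEPES 25 mM pH 7.5, NaCl 150 mM, MgCl2, DTT | Schedule: GTP hydrolysis reaction 2 h at 25 °C | Signal: FP of antibody-bound GDP Alexa 633 tracer, ex 620/em 688 nm | Measure: Percent inhibition of Arfgap1-stimulated GTP hydrolysis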
# pPAFAH inh = pPAFAH (human) enzyme inhibition | Q13093 | recombinant pPAFAH, FP-rhodamine probe fluorescence polarization | inhibition, % at 3.39 µM | 1.5% of 330,000 active | AID 463082;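 active = inhibition above the mean inhibition across the screen plus 3 SD, cut at about 25% in these data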;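 also: inhibitors block binding of the rhodamine activity-based probe so polarization drops; 0% = enzyme with DMSO and 100% = wells lacking pPAFAH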
# Target sequence (Q13093 whole entry, looked up): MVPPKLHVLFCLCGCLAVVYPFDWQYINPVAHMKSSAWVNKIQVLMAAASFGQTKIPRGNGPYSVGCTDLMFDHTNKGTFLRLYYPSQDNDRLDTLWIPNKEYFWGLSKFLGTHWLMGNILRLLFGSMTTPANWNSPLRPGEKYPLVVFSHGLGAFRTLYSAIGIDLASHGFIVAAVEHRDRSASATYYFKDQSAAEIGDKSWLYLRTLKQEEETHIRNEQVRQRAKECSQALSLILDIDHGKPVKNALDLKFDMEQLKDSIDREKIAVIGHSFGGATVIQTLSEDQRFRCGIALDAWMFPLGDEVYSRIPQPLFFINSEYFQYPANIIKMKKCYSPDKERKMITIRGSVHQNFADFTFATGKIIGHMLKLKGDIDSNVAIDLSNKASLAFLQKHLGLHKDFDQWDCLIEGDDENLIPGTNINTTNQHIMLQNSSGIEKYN
# PAFAH1B2 FP inh = blocks human PAF acetylhydrolase 1b catalytic subunit 2. recombinant PAFAH1B2, FP-rhodamine activity probe, fluorescence polarization. inhibition, % at 3.39 µM. 1.2% of 340,000 active;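 active = inhibition above the mean of all tested compounds plus 3 SD, cut at about 24% in these data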;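 also: 0% = enzyme with DMSO and 100% = wells lacking PAFAH1B2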
# PAFAH1B3 inh = inhibitors of human PAFAH1B3; 0.28% of 340,000 active; inhibition, % at 3.39 µM; Q15102; recombinant PAFAH1B3, FP-rhodamine probe, fluorescence polarization;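 active = inhibition above the screen-wide average of all tested compounds plus 3 SD, cut at about 25% in these data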;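 also: 0% = enzyme with DMSO only and 100% = wells lacking PAFAH1B3 protein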
# Target sequence (Q15102 whole entry, looked up): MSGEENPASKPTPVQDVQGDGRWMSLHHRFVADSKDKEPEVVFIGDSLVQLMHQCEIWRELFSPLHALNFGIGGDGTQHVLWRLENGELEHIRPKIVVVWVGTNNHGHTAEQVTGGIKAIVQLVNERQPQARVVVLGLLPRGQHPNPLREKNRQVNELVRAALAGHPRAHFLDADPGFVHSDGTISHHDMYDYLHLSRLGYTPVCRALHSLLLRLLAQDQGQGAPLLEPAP
# ASAP1 inh = blocks human ASAP1-stimulated Arf1 GTP hydrolysis; GDP FP detection; inhibition, % at 16.5 µM; 0.19% of 360,000 active; AID 624377; in the data active = inhibition above about 25%;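 also: 0% = vehicle with enzyme and substrate and 100% = no enzyme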
# PAFAH2 FP inh = PAFAH2 (human) inhibition | AID 492956 | inhibition, % at 3.39 µM | 0.99% of 340,000 active | Q99487 | recombinant PAFAH2, FP-rhodamine activity probe, fluorescence polarization;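 active = inhibition above the mean over all tested compounds plus 3 SD, cut at about 30% in these data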;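 also: inhibitors block probe labeling of enzyme so polarization drops; 0% = enzyme with DMSO and 100% = wells lacking PAFAH2 protein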
# PAFAH2 FP conf = confirmation of human PAFAH2 inhibitors; inhibition, % at 3.39 µM; 65% of 2,300 active; recombinant PAFAH2, FP-rhodamine activity probe, fluorescence polarization; shares compounds with PAFAH2 FP inh;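 active = mean inhibition over three repeats above a set limit taken from the earlier primary screen, cut at about 30% in these data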;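 also: inhibitor blocks binding of rhodamine activity probe so polarization falls; 0% = enzyme with DMSO and 100% = wells lacking PAFAH2 protein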
# * marks the source's active call; other numbers are inactive results; . = not tested or not shown. Hits are enriched below; roughly 2.8% of the tested compounds scored in any of these assays.
SMILES,ARFGAP1 inhibitor,pPAFAH inh,PAFAH1B2 FP inh,PAFAH1B3 inh,ASAP1 inh,PAFAH2 FP inh,PAFAH2 FP conf
COc1cccc(N2CCN(C(=O)c3ccc(Cl)c(S(=O)(=O)N4CCCCCC4)c3)CC2)c1,1.2,.,.,.,-10.2,.,.
CCOc1ccc(C(=O)OCC(=O)Nc2cccc(S(=O)(=O)N3CCCC3)c2)cc1,0.3,9.2,-0.7,-3.0,-2.5,68.2*,57.1*
Cc1ccc(NC(=O)c2ccccc2NS(=O)(=O)c2ccc(Cl)s2)cc1,-4.3,9.4,11.4,1.1,7.2,71.5*,73.5*
CC(NC(=O)COC(=O)CN1C(=O)C2CCCCC2C1=O)c1ccccc1 (centres undefined),7.4,2.9,7.7,8.8,8.8,7.4,.
C/C(CC(=O)Nc1ccc(N(C)C)cc1)=N\NC(=O)C(=O)NCc1ccccc1,0.3,5.3,9.9,-3.0,2.5,45.7*,-6.0
CC(C)c1[nH]nc2c1C(C1C=CCCC1)C(C#N)=C(N)O2 (centres undefined),10.6,-2.0,17.5,1.8,-7.9,5.5,.
O=C(COC(=O)C1CC2C=CC1C2)NCc1ccccc1Cl (centres undefined),3.5,16.4,8.3,1.6,-3.2,45.5*,44.3*
COc1cc(/C=C/C(=O)OCC(=O)N2CCCc3ccccc32)ccc1O,-10.8,4.8,2.3,5.6,0.4,51.4*,41.2*
O=C(O)C1C2CCC(O2)C1C(=O)Nc1ccccc1Br (centres undefined),4.9,1.4,-3.6,16.8,-12.7,8.0,.
Cc1c(NC(=O)C(C)OC(=O)c2sc3ccccc3c2Cl)c(=O)n(-c2ccccc2)n1C (centres undefined),0.5,3.1,1.2,5.9,-4.2,8.8,.
O=C(COC(=O)C1=COCCO1)Nc1cc(Cl)c(Cl)cc1Cl,-6.5,1.6,0.8,1.8,12.3,37.9*,33.2*
O=C(COC(=O)c1ccc(Cl)nc1)Nc1ccc2c(c1)OCO2,1.7,1.1,-1.1,-0.6,-15.7,53.2*,38.8*
COC(=O)[C@]12C[C@H](CC(=O)N3CCCC3)C(=O)N(CCC3=CCCCC3)C1=C[C@H](C(C)(C)C)O[C@@H]2C,-6.5,.,.,.,-4.9,.,.
COc1ccc(CC(=O)NC(C)c2ccc3ccccc3c2)cc1 (centres undefined),-6.2,7.4,7.1,3.4,-4.0,-0.1,.
O=C(COC(=O)c1ccc(Cl)nc1)NCc1ccc(F)cc1,0.2,9.2,-3.5,0.7,10.4,11.3,.
Cc1cc(C(=O)COC(=O)c2ccc(O)cc2)c(C)n1-c1ccccc1F,-2.5,17.4,-3.9,11.1,6.6,38.5*,24.6
O=C(COC(=O)c1ccc(Br)c(S(=O)(=O)N2CCOCC2)c1)NCCc1ccccc1,12.3,1.3,0.9,5.9,-9.0,11.5,.
O=C(COC(=O)/C=C/c1ccc(Cl)cc1)NC1CCCCCC1,-0.1,6.1,5.4,6.1,5.5,79.1*,71.0*
O=C(OCc1nnc(-c2ccccc2)o1)C1=COCCO1,4.0,-0.5,4.7,0.1,-5.2,44.3*,30.8*
COc1ccc(CCNC(=O)COC(=O)/C=C/c2ccc(OC)c(OC)c2)cc1,8.3,5.3,5.7,7.5,11.2,38.6*,25.6
CC1(C(=O)O)CCCN1C(=O)c1cc2ccccc2s1 (centres undefined),0.0,.,.,.,-1.6,.,.
O=C1CCCC2=C1C(c1cccc(O)c1)C1=C(N2)c2ccccc2C1=O (centres undefined),1.7,4.4,-1.9,-0.8,1.8,29.7*,10.1
CC1CCC(C(C)C)C(OC(=O)COC(=O)c2ccc(N)cc2)C1 (centres undefined),6.4,7.1,14.8,-3.7,5.8,53.5*,33.8*
CC(=O)Nc1cccc(-c2cn3ccccc3n2)c1,-7.1,-7.8,-2.8,-4.0,13.3,2.1,.
CCCCC[C@@H](C)N1C[C@H](COCc2ccccc2)Oc2cc(N3CC[C@H](O)C3)ccc2S1(=O)=O,10.2,.,.,.,5.3,.,.
SMILES,ARFGAP1 inhibitor,pPAFAH inh,PAFAH1B2 FP inh,PAFAH1B3 inh,ASAP1 inh,PAFAH2 FP inh,PAFAH2 FP conf
Cn1cccc1CC(=O)NNC(=S)Nc1ccc(F)cc1,-1.5,18.4,13.3,-3.2,6.7,1.5,.
COc1ccc(CN2C(=O)c3ccccc3C2=O)cc1C(=O)OCC(=O)NC1CCCCC1,2.1,20.5,-1.1,4.0,-9.4,51.5*,45.2*
CCc1ccc(OCC(O)CN2CCN(c3ccc(OC)cc3)CC2)cc1 (centres undefined),0.7,1.3,5.5,-6.1,2.9,-4.5,.
COc1ccccc1NC(=O)COc1ccc(C(=O)OCC(=O)NC(C)(C)C)cc1OC,-4.0,7.1,0.5,5.3,-1.4,81.0*,82.6*
CCC(C)(C)n1nnnc1C(c1cccnc1)N1CCC(Cc2ccccc2)CC1 (centres undefined),-6.0,8.7,-4.4,2.6,-0.1,-1.3,.
COC(=O)C1=C(C)N(Cc2ccccc2C(F)(F)F)C(=NCc2cccc(C(F)(F)F)c2)NC1CCc1ccccc1 (centres undefined),11.8,.,.,.,2.3,.,.
Cc1ccc(S(=O)(=O)N2CCCCC2)cc1NC(=O)COC(=O)c1ccc(=O)[nH]c1,0.3,3.5,-4.4,5.7,4.3,55.9*,52.4*
O=C1CCC/C1=C/Nc1ccc(Cl)cc1,5.0,7.7,-4.5,4.0,3.0,-7.2,.
Cc1cccc(C(=O)OCC(=O)NC(=O)NC2CCCCC2)c1,-5.3,.,.,.,22.7,.,.
CCOc1ccccc1-c1nc(-c2cc3ccc(C)cc3[nH]c2=O)no1,15.3,-1.3,-3.0,0.1,15.2,51.8*,32.4*
Cc1ccccc1NS(=O)(=O)c1cc(C(=O)NCCC2=CCCCC2)ccc1Cl,-9.0,17.4,21.1,4.8,6.5,3.4,.
COc1ccc(C(=O)OCC(=O)c2ccccc2)cc1S(=O)(=O)N1CCOCC1,0.3,-1.1,1.0,1.8,2.4,52.4*,40.4*
CCN(CC)c1ccc(/C=N/NC(=O)c2cccc(S(=O)(=O)Nc3ccccc3OC)c2)cc1,6.2,13.2,9.9,6.8,-20.9,-1.7,.
NS(=O)(=O)c1cccc(NS(=O)(=O)c2ccc(/C=C/C(=O)OCC(=O)c3ccccc3)cc2)c1,9.8,1.6,1.9,-0.8,10.5,57.6*,48.9*
O=C1OC(/C(=C\Nc2cc(Cl)ccc2O)[N+](=O)[O-])c2ccccc21 (centres undefined),7.8,17.7,1.6,9.2,-6.2,49.3*,45.6*
Cc1ccc(C(=O)Nc2cccc(C(F)(F)F)c2)cc1NC(=O)c1c[nH]c2cc(C(F)(F)F)ccc2c1=O,-0.4,3.0,6.1,3.1,-4.0,2.8,.
O=C(Nc1ccc2ncccc2c1)c1cccc(Br)c1,1.1,-2.5,3.1,4.2,4.6,-3.0,.
CC(C)CN1C(=O)C(=O)N(CC(=O)c2ccc3c(c2)OCO3)C1=O,0.1,-1.8,-0.4,6.4,-2.7,-2.7,.
